ChEMBL document CHEMBL5230175, “The war on hTG2: warhead optimization in small molecule human tissue transglutaminase inhibitors” (RSC Med Chem, 2023)

What was measured:
[1] = Metabolic stability in human whole blood assessed as half-life at 1 to 5 uM measured upto 120 mins by LC-MS/MS analysis; format: ADME, tissue-based; conditions: dose 1-5 µM
Summary of the method: (§1)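 Pooled human whole blood (K3-EDTA) was spiked to 1 or 5 μM compound. Aliquots taken at 0, 15, 30, 60 and 120 min were quenched in acetonitrile with 0.1% formic acid and internal standard, then analysed by LC-MS/MS. Percent parent remaining is the peak-area ratio versus T = 0; half-life comes from an exponential decay fit.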

[2] = target: T1, Protein-glutamine gamma-glutamyltransferase (Homo sapiens) (UniProt P21980); assay: Irreversible inhibition of human TG2 using Cbz-Glu-(gamma-p-nitrophenylester)Gly (AL5) as substrate assessed as substrate hydrolysis by measuring observed binding constant incubated for 20 mins by colorimetric assay
T1 sequence (whole entry): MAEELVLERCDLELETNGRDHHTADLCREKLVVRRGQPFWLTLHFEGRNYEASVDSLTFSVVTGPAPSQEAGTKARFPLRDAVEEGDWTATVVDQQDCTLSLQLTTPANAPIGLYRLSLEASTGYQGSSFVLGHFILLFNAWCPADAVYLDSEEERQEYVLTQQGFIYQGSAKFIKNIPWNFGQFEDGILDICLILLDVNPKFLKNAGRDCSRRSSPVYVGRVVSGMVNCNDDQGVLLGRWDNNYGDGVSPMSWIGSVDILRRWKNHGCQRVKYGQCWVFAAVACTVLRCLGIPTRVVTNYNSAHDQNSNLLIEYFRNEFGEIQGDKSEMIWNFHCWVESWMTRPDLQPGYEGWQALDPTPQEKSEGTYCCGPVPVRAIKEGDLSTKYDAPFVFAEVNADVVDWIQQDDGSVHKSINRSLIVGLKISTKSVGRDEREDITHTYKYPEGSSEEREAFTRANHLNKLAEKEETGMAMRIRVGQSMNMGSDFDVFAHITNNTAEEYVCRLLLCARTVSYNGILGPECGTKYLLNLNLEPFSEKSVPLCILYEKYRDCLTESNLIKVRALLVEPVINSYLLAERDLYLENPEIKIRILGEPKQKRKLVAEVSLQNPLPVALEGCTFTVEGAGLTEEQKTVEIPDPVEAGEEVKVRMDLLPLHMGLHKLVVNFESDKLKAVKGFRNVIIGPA

[3] = target: T2, Protein-glutamine gamma-glutamyltransferase K (Homo sapiens) (UniProt P22735); assay: Irreversible inhibition of human TG1 using Cbz-Glu-(gamma-p-nitrophenylester)Gly (AL5) as substrate assessed as substrate hydrolysis by measuring observed binding constant incubated for 100 mins by colorimetric assay
T2 sequence (whole entry): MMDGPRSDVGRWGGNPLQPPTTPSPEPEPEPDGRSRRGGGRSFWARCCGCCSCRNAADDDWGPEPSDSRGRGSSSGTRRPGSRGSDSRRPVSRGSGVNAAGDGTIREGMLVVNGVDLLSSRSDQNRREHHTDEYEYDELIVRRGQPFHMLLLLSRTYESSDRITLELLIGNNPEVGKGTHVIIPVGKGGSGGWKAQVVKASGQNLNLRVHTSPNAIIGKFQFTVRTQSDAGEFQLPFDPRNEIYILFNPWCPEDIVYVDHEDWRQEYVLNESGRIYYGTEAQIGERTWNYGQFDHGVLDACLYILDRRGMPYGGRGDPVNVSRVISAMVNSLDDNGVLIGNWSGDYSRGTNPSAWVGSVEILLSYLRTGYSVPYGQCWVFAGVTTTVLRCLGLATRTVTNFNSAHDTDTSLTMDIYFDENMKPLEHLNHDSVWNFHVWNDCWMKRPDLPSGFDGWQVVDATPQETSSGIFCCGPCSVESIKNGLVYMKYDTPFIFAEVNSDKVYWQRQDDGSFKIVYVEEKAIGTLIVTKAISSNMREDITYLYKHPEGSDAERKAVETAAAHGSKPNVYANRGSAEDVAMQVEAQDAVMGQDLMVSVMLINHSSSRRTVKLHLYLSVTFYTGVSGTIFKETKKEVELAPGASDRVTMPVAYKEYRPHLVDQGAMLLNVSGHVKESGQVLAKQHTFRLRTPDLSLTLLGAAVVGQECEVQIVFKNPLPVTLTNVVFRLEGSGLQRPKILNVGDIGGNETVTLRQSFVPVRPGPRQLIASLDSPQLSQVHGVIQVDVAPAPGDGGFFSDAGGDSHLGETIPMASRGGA

[4] = target: T3, Coagulation factor XIII A chain (Homo sapiens) (UniProt P00488); assay: Irreversible inhibition of human factor XIIIa using peptidic FRET-quenched probe A101 as substrate assessed as observed binding constant by fluorescence based assay
T3 sequence (whole entry): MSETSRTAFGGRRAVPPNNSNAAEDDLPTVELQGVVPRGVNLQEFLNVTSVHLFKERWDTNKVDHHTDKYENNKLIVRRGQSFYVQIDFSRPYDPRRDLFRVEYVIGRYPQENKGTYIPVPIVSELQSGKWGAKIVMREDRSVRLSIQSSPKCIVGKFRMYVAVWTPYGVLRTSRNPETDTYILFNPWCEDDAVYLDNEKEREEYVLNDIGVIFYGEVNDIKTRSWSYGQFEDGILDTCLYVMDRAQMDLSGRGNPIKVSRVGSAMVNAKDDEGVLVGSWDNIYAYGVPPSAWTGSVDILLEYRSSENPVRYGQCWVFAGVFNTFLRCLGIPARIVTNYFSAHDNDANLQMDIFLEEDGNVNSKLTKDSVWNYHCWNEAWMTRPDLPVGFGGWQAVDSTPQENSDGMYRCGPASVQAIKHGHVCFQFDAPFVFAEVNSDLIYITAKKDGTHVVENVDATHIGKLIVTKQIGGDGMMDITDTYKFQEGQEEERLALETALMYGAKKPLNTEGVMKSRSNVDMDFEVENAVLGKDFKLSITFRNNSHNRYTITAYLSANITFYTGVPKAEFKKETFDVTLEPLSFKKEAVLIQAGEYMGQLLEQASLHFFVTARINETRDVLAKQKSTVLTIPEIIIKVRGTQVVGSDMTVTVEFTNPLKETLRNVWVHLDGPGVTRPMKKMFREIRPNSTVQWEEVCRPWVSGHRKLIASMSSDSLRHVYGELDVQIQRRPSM

[5] = Metabolic stability in pooled cryopreserved human hepatocytes assessed as half-life at 1 uM measured upto 120 mins by LC-MS/MS analysis; format: ADME, cell-based, Hepatocyte
Summary of the method: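 Samples were taken at 0, 5, 15, 30, 60 and 120 min, acetonitrile-quenched with internal standard, and analysed by LC-MS/MS. Half-life came from exponential decay of the parent/IS ratio relative to T = 0.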

[6] = GSH reactivity in aqueous buffer assessed as GSH adduct formation by measuring corrected intrinsic second order rate constant (K2 corrected) by HPLC analysis; format: physicochemical
Summary of the method: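 GSH stock diluted to final 15 mM in aqueous buffer (pH 8.0 used, 7.4 too slow), reaction started with inhibitor at final 0.5 mM, 2% v/v DMSO. Incubated at 22 °C and aliquots taken over at least 5–6 half-lives. HPLC with UV 214/254 nm tracked adduct growth and inhibitor loss, fitted mono-exponentially to give pseudo-first-order kobs. kobs was divided by [thiol] and then by the thiolate fraction (pKa 8.7) to give kcorr2. Run in duplicate.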

[7] = Metabolic stability in human whole blood assessed as drug degradation measured upto 120 mins by LC-MS/ms analysis; format: ADME, tissue-based; conditions: 2 h; summary of the method: as §1

| half-life at up to 5 µM [1] | K [2] | K [3] | K [4] | half-life at 1 µM [5] | K [6] | Stability [7] | SMILES |
| --- | --- | --- | --- | --- | --- | --- | --- |
| > 2 h | 0.5 min⁻¹ | 0.023 min⁻¹ | 0.051 min⁻¹ | > 2 h | 0.079 10^-3/M/min | Stable | C=CC(=O)NCC(=O)N1CCN(C(=O)C23CC4CC(CC(C4)C2)C3)CC1 |
| > 2 h | 0.537 min⁻¹ | 0.018 min⁻¹ | 0.013 min⁻¹ | > 2 h | 1.48 10^-3/M/min | Stable | O=C(CCl)NCC(=O)N1CCN(C(=O)C23CC4CC(CC(C4)C2)C3)CC1 |
